Measurements of several laboratories.
Protocols differ between the studies behind these lines.
Target: Tyrosine-protein kinase receptor UFO (AXL, Homo sapiens, UniProt P30530)
One construct used (P30530 26-894): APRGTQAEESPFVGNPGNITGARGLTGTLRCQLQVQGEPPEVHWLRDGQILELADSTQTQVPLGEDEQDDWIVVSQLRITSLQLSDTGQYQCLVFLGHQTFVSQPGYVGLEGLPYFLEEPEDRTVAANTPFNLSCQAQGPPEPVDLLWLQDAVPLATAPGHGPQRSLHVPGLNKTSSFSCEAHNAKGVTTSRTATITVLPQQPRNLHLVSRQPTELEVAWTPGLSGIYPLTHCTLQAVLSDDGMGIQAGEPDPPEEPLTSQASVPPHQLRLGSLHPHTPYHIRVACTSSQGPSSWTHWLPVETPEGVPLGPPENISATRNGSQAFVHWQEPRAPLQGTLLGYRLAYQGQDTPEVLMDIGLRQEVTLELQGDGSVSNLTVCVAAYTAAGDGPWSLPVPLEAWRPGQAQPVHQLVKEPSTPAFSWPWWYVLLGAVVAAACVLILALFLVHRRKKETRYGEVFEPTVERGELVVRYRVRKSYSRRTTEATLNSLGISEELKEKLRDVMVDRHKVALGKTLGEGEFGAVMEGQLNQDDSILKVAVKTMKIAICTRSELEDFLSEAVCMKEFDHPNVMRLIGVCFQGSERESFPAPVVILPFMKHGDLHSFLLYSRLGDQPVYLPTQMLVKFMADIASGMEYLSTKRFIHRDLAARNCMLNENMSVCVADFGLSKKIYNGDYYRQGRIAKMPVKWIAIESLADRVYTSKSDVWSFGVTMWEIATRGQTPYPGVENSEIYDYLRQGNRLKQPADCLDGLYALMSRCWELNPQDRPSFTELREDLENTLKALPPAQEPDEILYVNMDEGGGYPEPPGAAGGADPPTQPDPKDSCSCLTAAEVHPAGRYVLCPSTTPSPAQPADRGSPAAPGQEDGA

SMILES | assay | conditions | remaining binding [%]
C[C@@H](c1cccc(C#N)c1)n1cc(Cl)cc(C(N)=O)c1=N | cell-free assay, competition with immobilised ligand | 1 µM | 100
C[C@H]1CCN(c2nccc(-c3cnn4ncccc34)n2)C1 | binding | 1 µM | 49
O=C(Nc1c[nH]nc1C(=O)NC1CCNCC1)c1cc(F)cc(F)c1 | binding, competition with immobilised ligand | 1 µM | 100
C[C@H](c1ccnc(Nc2nc3ccc(-c4cc(N(C)C)ncn4)cc3[nH]2)c1)N1CCN(C(=O)CC(F)(F)F)CC1 | cell-free assay, competition with immobilised ligand | 0.1 µM | 100
O=C(c1ccc(Nc2nccc(-c3cc4ccccc4s3)n2)cc1)N1CCC(N2CCCC2)CC1 | binding, competition with immobilised ligand | 1 µM | 33
Cc1nccc(COC(=O)N2C[C@@H]3[C@@H](CNC(=O)c4ccc5[nH]nnc5c4)[C@@H]3C2)n1 | cell-free assay, competition with immobilised ligand | 1 µM | 88
CN(CCCC(F)(F)F)c1nccc(-c2cnn3ncccc23)n1 | binding | 1 µM | 75
CN([C@@H]1CCc2c(CC(=O)O)c3cc(S(C)(=O)=O)ccc3n2C1)S(=O)(=O)c1ccc(F)cc1 | cell-free assay, competition with immobilised ligand | 1 µM | 100
CCN1CCN(Cc2ccc(C(=O)Nc3ccc(C)c(Oc4ccc5c(c4)CC(=O)N5)c3)cc2C(F)(F)F)CC1 | binding, competition with immobilised ligand | 1 µM | 98
O=C(NCCCN1CCOCC1)c1ccc(Nc2ncc(Cl)c(-c3ccc(Cl)s3)n2)cc1 | binding, competition with immobilised ligand | 1 µM | 76
C[C@@H](c1ccc(-n2cnc3c(N)ncnc32)cc1)N1CCc2nn(C)c(Cc3ccccc3)c2C1=O | binding, competition with immobilised ligand | 0.1 µM | 100
CN(C)c1nccc(-c2cnc3ncccn23)n1 | binding | 1 µM | 100
Nc1ncc2c(n1)-c1c([nH]c3ccc(C#CC4CC4)cc13)CCCC2 | binding, competition with immobilised ligand | 1 µM | 87
C[C@@H]1CN(c2ccc3ncc(-c4ccc5[nH]nc(C6CC6)c5c4)n3n2)C[C@H](C)O1 | binding, competition with immobilised ligand | 0.5 µM | 60
c1cnn2ncc(-c3ccnc(N4CCC45COC5)n3)c2c1 | binding | 1 µM | 74
CCCCN(CCCC)C(=O)CN1C[C@H](c2cc(OC)c3c(c2)OCO3)[C@@H](C(=O)O)[C@@H]1CC(C)(C)CCC | cell-free assay, competition with immobilised ligand | 1 µM | 100
N#Cc1ccccc1CSc1nnc2c(n1)[nH]c1ccccc12 | binding, competition with immobilised ligand | 10 µM | 65
O=C(c1ccc(Nc2ncc(Cl)c(-c3cc4ccccc4s3)n2)cc1)N1CCC(N2CCCC2)CC1 | binding, competition with immobilised ligand | 1 µM | 1.4
CO[C@@H](C)c1c(Nc2ccc([C@@H](N(C)C(=O)C3CCS(=O)(=O)CC3)C(F)(F)F)cc2)cnc2cc(Cl)nn12 | cell-free assay, competition with immobilised ligand | 1 µM | 77
c1cncc(-c2cccc(Nc3nccc(NC4CCCCC4)n3)c2)c1 | binding, competition with immobilised ligand | 10 µM | 4
CC1CCCN1c1nccc(-c2cnn3ncccc23)n1 (stereo not drawn) | binding | 1 µM | 100
CNC(=O)[C@@H]1CC[C@@H](n2c(-c3ccc4cnccc4c3)nc3ccc(C(=O)NCc4cccc(C(N)=O)c4)cc32)C1 | binding, competition with immobilised ligand | 1 µM | 99
CNC(=O)c1ccc(Nc2ncc(C(F)(F)F)c(NCc3nccnc3N(C)S(C)(=O)=O)n2)cc1 | cell-free assay, competition with immobilised ligand | 0.1 µM | 51
N[C@@H]1CCN(c2nccc(-c3cnn4ncccc34)n2)C1 | binding | 1 µM | 100
